For assay [1], the target named is T1, Coagulation factor X (Homo sapiens, UniProt P00742). In words: In vitro inhibition was measured against Human Coagulation factor X. The method in brief: (§1)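 Factor Xa was used at 30 pM final, with Pefachrome Xa substrate, in phosphate buffer pH 7.4 with 100 mM NaCl and 0.1% BSA, at 25 °C. The enzyme-initiated reaction was followed as the 405 nm increase for 30 min. Inhibitor was diluted from a cremophor/ethanol solution. Ki came from weighted Dixon-plot regression; triplicate determinations.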
T1 sequence (P00742 41-179 limits assumed): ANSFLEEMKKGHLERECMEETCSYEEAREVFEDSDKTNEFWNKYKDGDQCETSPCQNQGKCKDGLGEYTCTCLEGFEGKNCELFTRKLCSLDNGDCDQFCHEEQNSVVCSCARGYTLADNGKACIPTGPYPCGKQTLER
T1 sequence (P00742 235-488 limits assumed): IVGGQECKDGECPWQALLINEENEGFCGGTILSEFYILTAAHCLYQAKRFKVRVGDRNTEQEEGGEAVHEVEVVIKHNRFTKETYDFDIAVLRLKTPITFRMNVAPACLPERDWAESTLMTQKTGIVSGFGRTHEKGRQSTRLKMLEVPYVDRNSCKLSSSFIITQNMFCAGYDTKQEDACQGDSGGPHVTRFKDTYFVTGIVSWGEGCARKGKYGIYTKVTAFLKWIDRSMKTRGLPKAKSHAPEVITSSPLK

The target in assay [2] is T2, Serine protease 1 (Bos taurus, UniProt P00760).
T2 sequence (P00760 whole entry): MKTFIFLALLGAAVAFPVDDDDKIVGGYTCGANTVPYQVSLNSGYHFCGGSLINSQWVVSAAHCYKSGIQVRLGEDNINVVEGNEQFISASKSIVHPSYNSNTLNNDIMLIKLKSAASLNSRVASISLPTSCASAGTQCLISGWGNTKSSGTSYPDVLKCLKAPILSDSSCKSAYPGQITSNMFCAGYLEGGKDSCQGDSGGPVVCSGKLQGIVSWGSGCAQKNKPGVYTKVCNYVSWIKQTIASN
The experiment in a line: In vitro inhibition was measured against […] bovine pancreatic trypsin. The method in brief: (§2)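 Trypsin at 260 pM final was run with Pefachrome TRY substrate in 100 mM sodium phosphate pH 7.4, 100 mM NaCl and 0.1% BSA, at 25 °C. Inhibitor was pre-mixed with substrate and the reaction started with enzyme. Absorbance at 405 nm (p-nitroaniline) was read over 30 min. Ki was fitted to the Dixon equation by weighted linear regression; triplicate, mean ± SD.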

The target of assay [3] is T1, Coagulation factor X. The experiment in a line: In vitro inhibition was measured against Human Coagulation factor X; […]. The method in brief: as §1
Assay [4] concerns the target Prothrombin (Homo sapiens, UniProt P00734). The experiment in a line: In vitro inhibition was measured against Human Thrombin.
The target of assay [5] is T2, Serine protease 1. In words: In vitro inhibition was measured against Bovine pancreatic trypsin. The method in brief: as §2

pKi: −log10 of the molar value. Where only a bound is given, the exact number is not on record here.

With `N=C(N)NCCCNC(=O)[C@@H]1CS[C@H]2CC[C@@H](NS(=O)(=O)Cc3ccccc3)C(=O)N21`, the pKi (commonly −log10 of the Ki, conventionally taken in molar units) in assay [1] is 4.59; in assay [2], 5.29.

On to `NC(N)=NCCCCNC(=O)[C@@H]1CS[C@H]2CC[C@H](N)C(=O)N21.O=C(O)C(F)(F)F`, for which the Ki result in assay [3] is on record as “Not Active”. Further, the pKi in assay [4] is 4.71; in assay [2] it was 5.45.

As for `NC(N)=NCCCCNC(=O)[C@@H]1CS[C@H]2CC[C@@H](N)C(=O)N21.O=C(O)C(F)(F)F`, the Ki entry in assay [3] was “Not Active”. The negative logarithm of the Ki (pKi) in assay [4] is 4.20; in assay [2] it was 5.27.

On to `N=C(N)NCCCNC(=O)[C@@H]1CS[C@H]2CC[C@@H](NS(=O)(=O)c3cccc4ccccc34)C(=O)N21`, for which the figures for the pKi in assay [1], in assay [4] and in assay [2] were 5.17, 6.12 and 5.47, respectively.

Take `N=C(N)NCCCNC(=O)[C@@H]1CS[C@H]2CC[C@H](NS(=O)(=O)Cc3ccccc3)C(=O)N21`: the pKi is under 4.47 in assay [1], 6.95 in assay [4] and 5.10 in assay [2].

As to `NC(N)=NCCCNC(=O)[C@@H]1CS[C@H]2CC[C@H](N)C(=O)N21`, the values for the negative logarithm of the Ki (pKi) in assay [1], in assay [4] and in assay [2] were under 4.47, 5.29 and 4.88, respectively.

For `N=C(N)NCCCNC(=O)[C@@H]1CS[C@H]2CC[C@H](NS(=O)(=O)c3cccc4ccccc34)C(=O)N21`, the pKi in assay [1] is 4.75; in assay [5] it was 4.71.

As to `NC(N)=NCCCNC(=O)[C@@H]1CS[C@H]2CC[C@@H](N)C(=O)N21.O=C(O)C(F)(F)F`, the Ki entry in assay [3] is listed as “Not Active”. The pKi in assay [4] was 4.99; in assay [2] it was 4.60.

Source of the values: ChEMBL document CHEMBL1131291, “Rational design, synthesis, and X-ray structure of selective noncovalent thrombin inhibitors” (J Med Chem, 1998).
